# Where “and” joins values, the source holds several entries; their conditions need not be identical. Equal entries are not always repeated.
# Test system: HEK-293T
# Test: Multiplex assay against HEK293T;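 as to Population Tubulin-Different-Phenotype (%): share of the cells with healthy nuclei that show this phenotype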
# Assay type: toxicity, cell-based
# Conditions: human
# How it was run: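 At seeding, live cells were stained with Hoechst33342, BioTracker Green Microtubule Cytoskeleton Dye, MitoTracker Red and Annexin V Alexa Fluor 680. After compound addition they were imaged on a CQ1 microscope at 37°C and 5% CO2, and CellPathfinder machine-learning gating sorted them into Hoechst high-intensity objects or normal cells, with normal cells further split into healthy, pyknosed or fragmented nuclei and pyknosed cells into mitotic or apoptotic. Tubulin, mitochondrial-mass and membrane-permeability phenotypes are given as per cents of cells with healthy nuclei.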
# [1] = 12 h, 1 µM, compound concentration 1 uM, replicate 1
# [2] = 12 h, 1 µM, compound concentration 1 uM, replicate 2
# [3] = 12 h, 10 µM, compound concentration 10 uM, replicate 1
# [4] = 12 h, 10 µM, compound concentration 10 uM, replicate 2
# [5] = 24 h, 1 µM, compound concentration 1 uM, replicate 1
# [6] = 24 h, 1 µM, compound concentration 1 uM, replicate 2
# [7] = 24 h, 10 µM, compound concentration 10 uM, replicate 1
# [8] = 24 h, 10 µM, compound concentration 10 uM, replicate 2
# [9] = 48 h, 1 µM, compound concentration 1 uM, replicate 1
# [10] = 48 h, 1 µM, compound concentration 1 uM, replicate 2
# [11] = 48 h, 10 µM, compound concentration 10 uM, replicate 1
# [12] = 48 h, 10 µM, compound concentration 10 uM, replicate 2
structure (smiles),measurement,setting,value
O=C(Cc1ccc(-c2ccc(OCCN3CCOCC3)cc2)cn1)NCc1ccccc1 [TIRBANIBULIN],Population Apoptotic (%),[1],34%
same,Population Fragmented Nuclei (%),[1],17%
same,Population Healthy Nuclei (%),[1],21%
same,Population Hoechst High Intensity Objects (%),[1],12%
same,Population Membrane Permeable-Phenotype (%),[1],0%
same,Population Mitochondria Different-Phenotype (%),[1],58%
same,Population Mitotic Cells (%),[1],65%
same,Population Normal (%),[1],87%
same,Population Pyknosed Nuclei (%),[1],61%
same,Population Tubulin-Different-Phenotype (%),[1],2%
same,Total Cell Count,[1],193
same,Population Apoptotic (%),[2],16%
same,Population Fragmented Nuclei (%),[2],8%
same,Population Healthy Nuclei (%),[2],30%
same,Population Hoechst High Intensity Objects (%),[2],2%
same,Population Membrane Permeable-Phenotype (%),[2],10%
same,Population Mitochondria Different-Phenotype (%),[2],23%
same,Population Mitotic Cells (%),[2],83%
same,Population Normal (%),[2],97%
same,Population Pyknosed Nuclei (%),[2],60%
same,Population Tubulin-Different-Phenotype (%),[2],11%
same,Total Cell Count,[2],231
same,Population Apoptotic (%),[3],52%
same,Population Fragmented Nuclei (%),[3],20%
same,Population Healthy Nuclei (%),[3],21%
same,Population Hoechst High Intensity Objects (%),[3],18%
same,Population Membrane Permeable-Phenotype (%),[3],0%
same,Population Mitochondria Different-Phenotype (%),[3],79%
same,Population Mitotic Cells (%),[3],47%
same,Population Normal (%),[3],81%
same,Population Pyknosed Nuclei (%),[3],58%
same,Population Tubulin-Different-Phenotype (%),[3],27%
same,Total Cell Count,[3],169
same,Population Apoptotic (%),[4],17%
same,Population Fragmented Nuclei (%),[4],5%
same,Population Healthy Nuclei (%),[4],28%
same,Population Hoechst High Intensity Objects (%),[4],5%
same,Population Membrane Permeable-Phenotype (%),[4],2%
same,Population Mitochondria Different-Phenotype (%),[4],23%
same,Population Mitotic Cells (%),[4],82%
same,Population Normal (%),[4],95%
same,Population Pyknosed Nuclei (%),[4],66%
same,Population Tubulin-Different-Phenotype (%),[4],6%
same,Total Cell Count,[4],160
same,Population Apoptotic (%),[5],39%
same,Population Fragmented Nuclei (%),[5],17%
same,Population Healthy Nuclei (%),[5],21%
same,Population Hoechst High Intensity Objects (%),[5],14%
same,Population Membrane Permeable-Phenotype (%),[5],2%
same,Population Mitochondria Different-Phenotype (%),[5],37%
same,Population Mitotic Cells (%),[5],60%
same,Population Normal (%),[5],85%
same,Population Pyknosed Nuclei (%),[5],61%
same,Population Tubulin-Different-Phenotype (%),[5],5%
same,Total Cell Count,[5],194
same,Population Apoptotic (%),[6],27%
same,Population Fragmented Nuclei (%),[6],6%
same,Population Healthy Nuclei (%),[6],29%
same,Population Hoechst High Intensity Objects (%),[6],2%
same,Population Membrane Permeable-Phenotype (%),[6],6%
same,Population Mitochondria Different-Phenotype (%),[6],25%
same,Population Mitotic Cells (%),[6],72%
same,Population Normal (%),[6],97%
same,Population Pyknosed Nuclei (%),[6],63%
same,Population Tubulin-Different-Phenotype (%),[6],33%
same,Total Cell Count,[6],207
same,Population Apoptotic (%),[7],54%
same,Population Fragmented Nuclei (%),[7],21%
same,Population Healthy Nuclei (%),[7],16%
same,Population Hoechst High Intensity Objects (%),[7],17%
same,Population Membrane Permeable-Phenotype (%),[7],0%
same,Population Mitochondria Different-Phenotype (%),[7],82%
same,Population Mitotic Cells (%),[7],45%
same,Population Normal (%),[7],82%
same,Population Pyknosed Nuclei (%),[7],62%
same,Population Tubulin-Different-Phenotype (%),[7],17%
same,Total Cell Count,[7],168
same,Population Apoptotic (%),[8],22%
same,Population Fragmented Nuclei (%),[8],5%
same,Population Healthy Nuclei (%),[8],25%
same,Population Hoechst High Intensity Objects (%),[8],5%
same,Population Membrane Permeable-Phenotype (%),[8],7%
same,Population Mitochondria Different-Phenotype (%),[8],23%
same,Population Mitotic Cells (%),[8],77%
same,Population Normal (%),[8],94%
same,Population Pyknosed Nuclei (%),[8],68%
same,Population Tubulin-Different-Phenotype (%),[8],18%
same,Total Cell Count,[8],160
same,Population Apoptotic (%),[9],56%
same,Population Fragmented Nuclei (%),[9],25%
same,Population Healthy Nuclei (%),[9],23%
same,Population Hoechst High Intensity Objects (%),[9],16%
same,Population Membrane Permeable-Phenotype (%),[9],5%
same,Population Mitochondria Different-Phenotype (%),[9],45%
same,Population Mitotic Cells (%),[9],43%
same,Population Normal (%),[9],83%
same,Population Pyknosed Nuclei (%),[9],50%
same,Population Tubulin-Different-Phenotype (%),[9],24%
same,Total Cell Count,[9],187
same,Population Apoptotic (%),[10],40%
same,Population Fragmented Nuclei (%),[10],12%
same,Population Healthy Nuclei (%),[10],43%
same,Population Hoechst High Intensity Objects (%),[10],4%
same,Population Membrane Permeable-Phenotype (%),[10],12%
same,Population Mitochondria Different-Phenotype (%),[10],25%
same,Population Mitotic Cells (%),[10],60%
same,Population Normal (%),[10],95%
same,Population Pyknosed Nuclei (%),[10],44%
same,Population Tubulin-Different-Phenotype (%),[10],50%
same,Total Cell Count,[10],213
same,Population Apoptotic (%),[11],56%
same,Population Fragmented Nuclei (%),[11],29%
same,Population Healthy Nuclei (%),[11],13%
same,Population Hoechst High Intensity Objects (%),[11],17%
same,Population Membrane Permeable-Phenotype (%),[11],0%
same,Population Mitochondria Different-Phenotype (%),[11],66%
same,Population Mitotic Cells (%),[11],44%
same,Population Normal (%),[11],82%
same,Population Pyknosed Nuclei (%),[11],56%
same,Population Tubulin-Different-Phenotype (%),[11],11%
same,Total Cell Count,[11],160
same,Population Apoptotic (%),[12],36%
same,Population Fragmented Nuclei (%),[12],7%
same,Population Healthy Nuclei (%),[12],39%
same,Population Hoechst High Intensity Objects (%),[12],4%
same,Population Membrane Permeable-Phenotype (%),[12],9%
same,Population Mitochondria Different-Phenotype (%),[12],23%
same,Population Mitotic Cells (%),[12],63%
same,Population Normal (%),[12],95%
same,Population Pyknosed Nuclei (%),[12],52%
same,Population Tubulin-Different-Phenotype (%),[12],20%
same,Total Cell Count,[12],145
Cn1nc(C(=O)NCc2ccc(C(=O)O)cc2)cc1-c1ccc2[nH]ccc2c1 [BI 4395],Population Apoptotic (%),[3],20% and 23%
same,Population Fragmented Nuclei (%),[3],9% and 10%
same,Population Healthy Nuclei (%),[3],78% and 75%
same,Population Hoechst High Intensity Objects (%),[3],9% and 8%
same,Population Membrane Permeable-Phenotype (%),[3],4% and 2%
same,Population Mitochondria Different-Phenotype (%),[3],2% and 7%
same,Population Mitotic Cells (%),[3],79% and 76%
same,Population Normal (%),[3],90% and 91%
same,Population Pyknosed Nuclei (%),[3],12% and 14%
same,Population Tubulin-Different-Phenotype (%),[3],2% and 3%
same,Total Cell Count,[3],895 and 750
same,Population Apoptotic (%),[4],5% and 6%
same,Population Healthy Nuclei (%),[4],84%
same,Population Hoechst High Intensity Objects (%),[4],1%
same,Population Membrane Permeable-Phenotype (%),[4],1%
same,Population Mitochondria Different-Phenotype (%),[4],4%
same,Population Mitotic Cells (%),[4],94% and 93%
same,Population Normal (%),[4],98%
same,Population Pyknosed Nuclei (%),[4],5% and 4%
same,Population Tubulin-Different-Phenotype (%),[4],4%
same,Total Cell Count,[4],1558 and 1918
same,Population Apoptotic (%),[7],15% and 13%
same,Population Fragmented Nuclei (%),[7],11% and 14%
same,Population Healthy Nuclei (%),[7],81% and 80%
same,Population Hoechst High Intensity Objects (%),[7],6% and 4%
same,Population Membrane Permeable-Phenotype (%),[7],9% and 6%
same,Population Mitochondria Different-Phenotype (%),[7],2% and 4%
same,Population Mitotic Cells (%),[7],84% and 86%
same,Population Normal (%),[7],93% and 95%
same,Population Pyknosed Nuclei (%),[7],6% and 5%
same,Population Tubulin-Different-Phenotype (%),[7],3% and 5%
same,Total Cell Count,[7],1152 and 1021
same,Population Fragmented Nuclei (%),[8],26% and 29%
same,Population Healthy Nuclei (%),[8],71% and 68%
same,Population Hoechst High Intensity Objects (%),[8],2% and 3%
same,Population Membrane Permeable-Phenotype (%),[8],4%
same,Population Mitochondria Different-Phenotype (%),[8],1%
same,Population Mitotic Cells (%),[8],98% and 91%
same,Population Normal (%),[8],97% and 96%
same,Population Pyknosed Nuclei (%),[8],2% and 1%
same,Total Cell Count,[8],2665 and 3275

# — ChEMBL document CHEMBL4689842, “EUbOPEN Chemogenomics Library wave 1” (2021)
